Rows were chosen to be rich in hits. Some 3.6% of all compounds tested hit in one or more screens of this group.
DNA FID counter = fluorescent intercalator displacement, NS3 helicase counter-screen | DNA fluorescent intercalator displacement, fluorescence | hit rate 0.17% among 290,000 | AID 1845 | inhibition, % at 7.9 µM; in the data active means inhibition above about 37%;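 further: 0% = vehicle and 100% = reference compound; higher means more ethidium bromide displaced from hairpin DNA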
ZTA DNA inh = ZTA (EBV) inhibition in EBNA-1 counter-screen; AID 2234; inhibition, % at 11 µM; P03206; ZTA-DNA binding, fluorescence polarization; hit rate 0.15% among 320,000; in the data active means inhibition above about 33%
Target sequence (P03206 whole entry, looked up): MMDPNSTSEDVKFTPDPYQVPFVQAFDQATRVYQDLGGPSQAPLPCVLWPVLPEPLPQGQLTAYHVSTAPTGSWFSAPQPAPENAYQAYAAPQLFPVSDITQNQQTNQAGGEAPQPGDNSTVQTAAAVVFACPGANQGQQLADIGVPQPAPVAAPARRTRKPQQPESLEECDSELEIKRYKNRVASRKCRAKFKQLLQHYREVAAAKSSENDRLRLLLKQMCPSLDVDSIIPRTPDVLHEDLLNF
FGF22 binding = binders of recombinant human FGF22 by thermal shift; SYPRO orange fluorescence; percent of sucrose octasulfate shift, DMSO zero; activity (Tm shift, normalised), % at 9.99 µM; hit rate 1.5% among 340,000; AID 651658;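 active means mean Tm shift, scaled 0 neutral to 100 positive control, at about 1.3% or above, every replicate too, limit read from the data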
Target sequence (Q9HCT0 whole entry, looked up): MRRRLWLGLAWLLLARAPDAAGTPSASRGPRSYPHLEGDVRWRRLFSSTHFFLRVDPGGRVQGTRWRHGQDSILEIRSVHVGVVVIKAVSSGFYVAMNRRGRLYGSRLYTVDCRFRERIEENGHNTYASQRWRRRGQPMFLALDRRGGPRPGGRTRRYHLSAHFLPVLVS
HCV NS3 hel inh = blocks Hepatitis C virus NS3 helicase unwinding; NS3 helicase DNA unwinding, Cy5 molecular beacon fluorescence; inhibition, % at 10.9 µM; hit rate 0.56% among 290,000;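 active means inhibition above the mean of all tested compounds plus 3 SD, set per campaign, cut at about 35% in these data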;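 further: 0% = DMSO wells and 100% = thioflavine S control wells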
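Compound dosing – single dose, 10.9 µM nominal final, DMSO 0.8% final · System – NS3 helicase fragment of HCV · Buffer or medium – MOPS pH 6.5, MgCl2, DTT, Tween20, BSA · Signal – Cy5 beacon fluorescence read at start and 1 h · Also added – annealed dual-labelled DNA beacon duplex, ATP-started · Schedule – 1 h at 25 °C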
EBNA-1 inhibitor = blocks EBNA-1 binding to DNA. EBNA-1 DNA binding, fluorescence polarization. hit rate 0.34% among 300,000. inhibition, % at 14.8 µM; in the data active means inhibition above about 28%
GRIN3A LBD mod = modulates the human NR3A ligand-binding domain. AID 1259313. Tm shift relative to glycine control, % at 25 µM. NR3A LBD differential scanning fluorimetry, Tm shift; 0% = protein alone, 100% = glycine-bound protein. hit rate 2.5% among 340,000;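 active means melting temperature shift of at least 10% of the positive control shift, at one fixed dose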
Numbers without * were called inactive; / = no result given.

SMILES	DNA FID counter	ZTA DNA inh	FGF22 binding	HCV NS3 hel inh	EBNA-1 inhibitor	GRIN3A LBD mod
O=C(C1=C[C@@H]2[C@H]3C(=O)N(c4cccc(Cl)c4)C(=O)[C@H]3[C@@H](C(=O)c3ccc(Cl)cc3)N2C=C1)c1ccccc1	-11	-5	/	32	-12	14*
Cn1cc(CNCc2cnc3ccccn23)c(-c2ccc(Oc3ccccc3)cc2)n1	5	9	44*	-33	-4	3
C[C@@H]1CN([C@H](C)CO)C(=O)c2cc(-c3ccc(C(=O)N(C)C)cc3)cnc2O[C@H]1CN(C)C	/	/	0	/	/	/
COc1cc(/C=C2/CCc3ccccc3C2=O)cc(OC)c1OC	-14	8	/	-10	-1	-3
CN1C(=O)c2cc(NC(=O)c3cccc(F)c3)ccc2OC[C@H]2O[C@H](CC(=O)N3CCc4ccccc4C3)CC[C@@H]21	/	/	0	/	/	/
COC(=O)C1=C(NC(=O)COc2ccc3ccccc3c2)CCS1	-3	-1	/	-4	11	-2
Cc1ccc(C(=O)NCCNc2ncc(C(F)(F)F)cc2Cl)cc1[N+](=O)[O-]	-2	19	0	-5	17	-2
COc1cc(NC(=O)COC(=O)Cc2ccc(-c3ccccc3)cc2)cc(OC)c1	-16	-3	1	-4	11	36*
COc1ccccc1NC(=O)N[C@H]1CC[C@H](CC(=O)N2CCC(Cc3ccccc3)CC2)O[C@@H]1CO	/	/	0	/	/	/
O=S(=O)(Nc1ccc(S(=O)(=O)N2CCOCC2)cc1)c1ccccc1	-2	0	/	1	7	10*
O=C(CC(=O)c1ccccc1O)c1cccc(F)c1	-9	4	/	-3	-1	23*
CCCC(=O)N1CC2(CCN(S(=O)(=O)CC)CC2)c2c(n(C)c3cc(OC)ccc23)[C@@H]1CO	/	/	0	/	/	/
COCC(=O)N1CC2(CN(Cc3ccc(OC)cc3)C2)c2c([nH]c3cc(OC)ccc23)[C@@H]1CO	/	/	0	/	/	/
C[C@@H]1CN([C@@H](C)CO)C(=O)c2cc(NC(=O)Cn3cnnn3)ccc2O[C@@H]1CN(C)Cc1ccc(Oc2ccccc2)cc1	/	/	0	/	/	/
Cc1cccc(N2CCN(C(=O)c3ccccn3)CC2C)c1 (stereo not given)	-7	-19	43*	-15	-8	0
CC(OC(=O)C1=COCCO1)C(=O)Nc1cc(S(=O)(=O)N2CCCCC2)ccc1Cl (stereo not given)	-15	11	43*	-3	7	-1
CCCCn1c(SCC(=O)c2ccc(O)c(O)c2)nc2ccsc2c1=O	-7	12	/	2	3	25*
COc1cccc(CN2CCN(C(=O)Nc3ccc([N+](=O)[O-])cc3)CC2)c1	2	11	43*	-11	-10	-1
CCOC(=O)c1c(CC(C)C)csc1NC(C)=O	-4	7	/	-5	3	-2
CCC(C)n1c(=S)[nH]c2ccccc2c1=O (stereo not given)	3	17	43*	8	7	2
Cc1ccc(NC(=O)C(OC(=O)c2cc(C)oc2C)c2ccccc2)cc1 (stereo not given)	-19	-24	0	-14	10	2
C/C=C/c1cnc2c(c1)C(=O)N([C@H](C)CO)C[C@H](C)[C@@H](CN(C)C(=O)c1ccc3c(c1)OCO3)O2	/	/	0	/	/	/
COc1cc(OC)cc(C(=O)NNC(=O)c2ccc3ccccc3n2)c1	/	/	0	/	/	-1
Cc1ccc(NC(=O)c2nc[nH]c2C(=O)NCCN(CCNC(=O)c2[nH]cnc2C(=O)Nc2ccc(C)cc2)CCNC(=O)c2[nH]cnc2C(=O)Nc2ccc(C)cc2)cc1	/	/	0	/	/	16*
CN(C(=O)c1ccc(OC2CCN(S(=O)(=O)N(C)C)CC2)cc1)C1CCCCC1	-14	-5	0	0	-9	0
SMILES	DNA FID counter	ZTA DNA inh	FGF22 binding	HCV NS3 hel inh	EBNA-1 inhibitor	GRIN3A LBD mod
COc1ccccc1NS(=O)(=O)c1cc(NC(=O)Nc2ccc(Cl)cc2Cl)ccc1N1CCCCC1	0	-1	/	-8	2	12*
C[C@H](O)C#Cc1cnc2c(c1)C(=O)N([C@H](C)CO)C[C@@H](C)[C@H](CN(C)Cc1ccccn1)O2	/	/	0	/	/	/
O=C(COC(=O)C1CCCN1C(=O)C12CC3CC(CC(C3)C1)C2)c1ccc(Br)cc1 (stereo not given)	-5	-1	44*	1	0	-2
O=C(COC(=O)Cc1ccccc1F)Nc1ccc2[nH]c(=O)[nH]c2c1	/	4	0	/	7	-1
C[C@H](CO)N1C[C@H](C)[C@@H](CN(C)S(=O)(=O)c2cn(C)cn2)Oc2ccc(NS(=O)(=O)c3ccc(F)cc3)cc2C1=O	/	/	0	/	/	/
COc1ccc(OCC(=O)Nc2cccc(-c3nc4ccccc4[nH]3)c2)cc1	-10	16	/	-6	6	20*
O=C(NCC[C@@H]1CC[C@H](NC(=O)C2CCCC2)[C@@H](CO)O1)c1ccc(F)cc1	/	/	0	/	/	/
COC(=O)N(C)C[C@@H]1OCc2ccccc2-c2c(n(C)c3ccccc23)C(=O)N([C@@H](C)CO)C[C@H]1C	/	/	0	/	/	/
CC(=O)c1c(C)[nH]c(C(=O)NNC(=O)c2ccc(C)cc2)c1C	/	/	0	/	/	4
Nn1c(Nc2ccccc2)nc2ccccc21	0	3	/	-2	-5	-2
C[C@H]1CN([C@@H](C)CO)C(=O)c2cc(C3=CCCCC3)cnc2O[C@H]1CN(C)C(=O)c1ccccn1	/	/	0	/	/	/
Cc1ccc(C)c(Nc2ccc(C(=O)NCCc3ccccc3)cn2)c1	-25	-17	0	-1	-8	-9
CCN1[C@@H]2c3ccc(-c4cccc(F)c4)c(=O)n3C[C@@H]2[C@@H](CO)[C@@H]1C(=O)N1CCCCC1	/	/	0	/	/	/
Clc1ccc(Cn2c(/C=C/c3ccco3)nc3ccccc32)cc1	-29	-8	/	23	9	2
CCCNC(=O)c1oc2ccc3c(c2c1C)C(=O)CC(C)(C)O3	-23	11	/	1	-2	633*
Cc1ccccc1-c1nc(CS(=O)(=O)CC(=O)NCCCN2CC(C)CC(C)C2)c(C)o1 (stereo not given)	37*	0	0	-16	-11	1
O=C(O)CCCCCn1c(SCC(=O)c2ccc(O)c(O)c2)nc2ccsc2c1=O	-33	1	/	6	5	2
CCC1C/C(=C\c2cc(OC)c(OC)cc2OC)C(=O)/C(=C/c2cc(OC)c(OC)cc2OC)C1 (stereo not given)	-15	24	/	-25	2	4
CCOC(=O)c1ccc(Nc2cc(C)nc(-c3ccccc3)n2)cc1	-1	2	0	-24	-1	10*
Cc1cc(C)cc(OCc2nnc(N)s2)c1	0	11	0	-8	6	-2

From PubChem
